In ChEMBL document CHEMBL1131201, “N-(benzyloxycarbonyl)glycine esters and amides as new anticonvulsants” (J Med Chem, 1998):
Each block holds one compound with its values, some of them ahead of it.

Legend:
Mus musculus [1] = assay: Compound was tested for anticonvulsant activity in maximal electroshock seizure(MES) test after 30 min upon intraperitoneal administration to mice at a dose of 750 mg/kg; type: functional; conditions: ip, 0.5 h
Outline: (§1)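 Male OF1 mice (15-25 g), free access to water only during testing. Compound given ip and maximal electroshock applied at 30 min or 3 h. Typically 8-10 mice per compound, dose and time point. Screening at initial 0.4 mmol/kg, scored as protected/tested.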

Mus musculus [2] = assay: Compound was tested for anticonvulsant activity in maximal electroshock seizure(MES) test after 3 hours upon intraperitoneal administration to mice at a dose of 750 mg/kg; type: functional; conditions: ip; outline: as §1
Mus musculus [3] = assay: Ratio of the animals protected to animals tested after 30 min. in the MES test after intraperitoneal administration to mice at a dose of 150 mg/kg; Animals protected / Animals tested = 2/10; type: functional; outline: as §1
Mus musculus [4] = assay: Ratio of the animals protected to animals tested after 3h in the MES test after intraperitoneal administration to mice at a dose of 150 mg/kg; Animals protected / Animals tested = 3/8; type: functional; outline: as §1
[5] = Lipophilicity value was evaluated; type: physicochemical; conditions: RP-HPLC
Outline: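 Lipophilicity by RP-HPLC on a C18 column at 1.0 mL/min. Mobile phases were 10-50% […] with 50-90% 0.01 M phosphate buffer pH 7.4. Triplicate runs per eluent. log k_o extrapolated from at least four eluent compositions. ClogP also calculated.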

Mus musculus [6] = assay: Compound was tested for anticonvulsant activity in maximal electroshock seizure(MES) test after 3 hours upon intraperitoneal administration to mice; type: functional; conditions: ip; outline: as §1
Mus musculus [7] = assay: Compound was tested for anticonvulsant activity in maximal electroshock seizure(MES) test after 30 min upon intraperitoneal administration to mice at a dose of 58 mg/kg; Animals protected / Animals tested = 2/10; type: functional; outline: as §1
Mus musculus [8] = assay: Compound was tested for anticonvulsant activity in maximal electroshock seizure(MES) test after 30 min upon intraperitoneal administration to mice at a dose of 89 mg/kg; Animals protected / Animals tested = 3/8; type: functional; outline: as §1
Mus musculus [9] = assay: Compound was tested for anticonvulsant activity in maximal electroshock seizure(MES) test after 3 hours upon intraperitoneal administration to mice at a dose of 89 mg/kg; Animals protected / Animals tested = 4/10; type: functional; outline: as §1
Mus musculus [10] = assay: Compound was tested for anticonvulsant activity in maximal electroshock seizure(MES) test after 3 hr upon intraperitoneal administration to mice; type: functional; conditions: ip; outline: as §1
Mus musculus [11] = assay: Compound was tested for anticonvulsant activity in maximal electroshock seizure(MES) test after 30 min upon intraperitoneal administration to mice; type: functional; conditions: ip, 0.5 h; outline: as §1
Mus musculus [12] = assay: Compound was tested for anticonvulsant activity in maximal electroshock seizure(MES) test after 3 hours upon intraperitoneal administration to mice at a dose of 120 mg/kg; Animals protected / Animals tested = 6/9; type: functional; outline: as §1
Mus musculus [13] = assay: Compound was tested for anticonvulsant activity in maximal electroshock seizure(MES) test after 30 min upon intraperitoneal administration to mice at a dose of 120 mg/kg; Animals protected / Animals tested = 4/10; type: functional; outline: as §1
Mus musculus [14] = assay: Ratio of the animals protected to animals tested after 3h in the MES test after intraperitoneal administration to mice at a dose of 150 mg/kg; Animals protected / Animals tested = 5/10; type: functional; outline: as §1
Mus musculus [15] = assay: Ratio of the animals protected to animals tested after 30 min. in the MES test after intraperitoneal administration to mice at a dose of 150 mg/kg; Animals protected / Animals tested = 1/8; type: functional; outline: as §1
Mus musculus [16] = assay: The average latency on the onset of the seizures compared to the controls after 30 min in the strychnine test in mice at a dose of 209 mg/kg; type: functional
Outline: (§2)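 Male NMRI mice (18-25 g). Compound in DMSO given ip at 2 mL/kg. Strychnine chlorhydrate in saline (1.2 mg/mL, 1 mL/kg) given sc 30 min or 3 h later, with 30 min observation. Seizure onset latency expressed as % of the mean control latency (mean ± SD, n = 8-10).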

Mus musculus [17] = assay: Percent of the tonic seizures after 30 min in the 3-mercaptopropionic acid test in mice at a dose of 418 mg/kg, ip; type: functional; conditions: route intraperitoneal
Outline: (§3)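 Male NMRI mice (18-25 g). Compound in DMSO given ip at 2 mL/kg. 3-Mercaptopropionic acid 40 mg/kg ip in saline given 30 min or 3 h later. Tonic seizures recorded and expressed as % of animals.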

Mus musculus [18] = assay: Compound was tested for anticonvulsant activity in maximal electroshock seizure(MES) test after 30 min upon intraperitoneal administration to mice at a dose of 84 mg/kg; Animals protected / Animals tested = 2/8; type: functional; outline: as §1
Mus musculus [19] = assay: The average latency on the onset of the seizures compared to the controls after 3 hr in the strychnine test in mice at a dose of 209 mg/kg; type: functional; outline: as §2
Mus musculus [20] = assay: Percent of the tonic seizures after 3h in the 3-mercaptopropionic acid test in mice at a dose of 418mg/kg, ip; type: functional; outline: as §3
Mus musculus [21] = assay: Percent of the tonic seizures after 30 min in the 3-mercaptopropionic acid test in mice at a dose of 209 mg/kg, ip; type: functional; conditions: route intraperitoneal; outline: as §3
Mus musculus [22] = assay: Percent of the tonic seizures after 3h in the 3-mercaptopropionic acid test in mice at a dose of 209 mg/kg, ip; type: functional; conditions: route intraperitoneal; outline: as §3
Mus musculus [23] = assay: The average latency on the onset of the seizures compared to the controls after 30 min in the strychnine test in mice at a dose of 220 mg/kg; type: functional; outline: as §2
Mus musculus [24] = assay: Compound was tested for anticonvulsant activity in maximal electroshock seizure(MES) test after 30 min upon intraperitoneal administration to mice at a dose of 89 mg/kg; Animals protected / Animals tested = 2/8; type: functional; outline: as §1
Mus musculus [25] = assay: The average latency on the onset of the seizures compared to the controls after 3h in the strychnine test in mice at a dose of 220 mg/kg; type: functional; outline: as §2
Mus musculus [26] = assay: Percent of the tonic seizures after 30 min in the 3-mercaptopropionic acid test at a dose of 207 mg/kg; type: functional; outline: as §3
Mus musculus [27] = assay: Percent of the tonic seizures after 3h in the 3-mercaptopropionic acid test at a dose of 207 mg/kg; type: functional; outline: as §3
Mus musculus [28] = assay: Compound was tested for anticonvulsant activity in maximal electroshock seizure(MES) test after 3 hours upon intraperitoneal administration to mice at a dose of 166 mg/kg; Animals protected / Animals tested = 6/9; type: functional; outline: as §1
Mus musculus [29] = assay: The average latency on the onset of the seizures compared to the controls after 3h in the strychnine test at a dose of 207 mg/kg; type: functional; outline: as §2
Mus musculus [30] = assay: The average latency on the onset of the seizures compared to the controls after 30 min in the strychnine test at a dose of 207 mg/kg; type: functional; outline: as §2
Mus musculus [31] = assay: Compound was tested for anticonvulsant activity in maximal electroshock seizure(MES) test after 30 min upon intraperitoneal administration to mice at a dose of 166 mg/kg; Animals protected / Animals tested = 3/9; type: functional; outline: as §1
Mus musculus [32] = assay: Compound was tested for anticonvulsant activity in maximal electroshock seizure(MES) test after 30 min upon intraperitoneal administration to mice at a dose of 120 mg/kg; Animals protected / Animals tested = 0/8; type: functional; outline: as §1
Mus musculus [33] = assay: Compound was tested for anticonvulsant activity in maximal electroshock seizure(MES) test after 30 min upon intraperitoneal administration to mice at a dose of 114 mg/kg; Animals protected / Animals tested = 3/10; type: functional; outline: as §1
Mus musculus [34] = assay: Compound was tested for anticonvulsant activity in maximal electroshock seizure(MES) test after 3 hours upon intraperitoneal administration to mice at a dose of 114 mg/kg; Animals protected / Animals tested = 4/8; type: functional; outline: as §1
Mus musculus [35] = assay: Compound was tested for anticonvulsant activity in maximal electroshock seizure(MES) test after 3 hours upon intraperitoneal administration to mice at a dose of 106 mg/kg; Animals protected / Animals tested = 4/8; type: functional; outline: as §1
Mus musculus [36] = assay: Compound was tested for anticonvulsant activity in maximal electroshock seizure(MES) test after 30 min upon intraperitoneal administration to mice at a dose of 120 mg/kg; Animals protected / Animals tested = 1/8; type: functional; outline: as §1
Mus musculus [37] = assay: Compound was tested for anticonvulsant activity in maximal electroshock seizure(MES) test after 3 hours upon intraperitoneal administration to mice at a dose of 116 mg/kg; Animals protected / Animals tested = 3/8; type: functional; outline: as §1

Compound: CCCC(CCC)C(=O)O [VALPROIC ACID]
ED50 (Mus musculus [1]): 44.5 mg/kg
ED50 (Mus musculus [2]): 80.6 mg/kg

Compound: CCCCCCCCCCNC(=O)CNC(=O)OCc1ccccc1
Protected/tested (Mus musculus [3]): 2
Protected/tested (Mus musculus [4]): 3
Log Ko [5]: > 5

Compound: CCCCCNCC(N)=O [MILACEMIDE]
ED50 (Mus musculus [6]): 30.2 mg/kg
Protected/tested (Mus musculus [7]): 2

Compound: COC(=O)CNC(=O)CCc1ccccc1
Protected/tested (Mus musculus [8]): 3
Log Ko [5]: 2.37
Protected/tested (Mus musculus [9]): 4

Compound: CCCC(CCC)C(N)=O [VALPROMIDE]
ED50 (Mus musculus [1]): 14.9 mg/kg
ED50 (Mus musculus [2]): 11.4 mg/kg

Compound: O=C1NC(=O)C(c2ccccc2)(c2ccccc2)N1 [PHENYTOIN]
ED50 (Mus musculus [10]): 3 mg/kg
ED50 (Mus musculus [11]): 3.5 mg/kg

Compound: CCCCCCCCCCOC(=O)CNC(=O)OCc1ccccc1
Protected/tested (Mus musculus [14]): 5
Protected/tested (Mus musculus [15]): 1
Log Ko [5]: > 5

Compound: O=C(O)CNC(=O)OCc1ccccc1
Average latency (Mus musculus [16]): 150%
Tonic seizures (Mus musculus [17]): 33%
Protected/tested (Mus musculus [18]): 2
ED50 (Mus musculus [6]): 56.5 mg/kg
Average latency (Mus musculus [19]): 142%
Tonic seizures (Mus musculus [20]): 27%
Tonic seizures (Mus musculus [21]): 55%
Tonic seizures (Mus musculus [22]): 45%

Compound: O=C(O)CNC(=O)CCc1ccccc1 [HYDROCINNAMOYLGLYCINE]
Tonic seizures (Mus musculus [26]): 80%
Tonic seizures (Mus musculus [27]): 100%
Protected/tested (Mus musculus [28]): 6
Average latency (Mus musculus [29]): 96%
Average latency (Mus musculus [30]): 99%
Protected/tested (Mus musculus [31]): 3

Further lines, with some results ahead:

Log Ko [5]: 4.35
Compound: O=C(CNC(=O)OCc1ccccc1)OCc1ccccc1
Protected/tested (Mus musculus [12]): 6
Protected/tested (Mus musculus [13]): 4

Log Ko [5]: 1.52
Compound: NC(=O)CNC(=O)OCc1ccccc1
ED50 (Mus musculus [6]): 8.3 mg/kg
ED50 (Mus musculus [11]): 15.2 mg/kg

Log Ko [5]: 2.64
Compound: COC(=O)CNC(=O)OCc1ccccc1
ED50 (Mus musculus [2]): 16.5 mg/kg
Average latency (Mus musculus [23]): 154%
Protected/tested (Mus musculus [24]): 2
Average latency (Mus musculus [25]): 139%

Log Ko [5]: 3.99
Compound: Cc1ccc(NC(=O)CNC(=O)OCc2ccccc2)cc1
Protected/tested (Mus musculus [32]): 0
ED50 (Mus musculus [6]): 27.4 mg/kg

Log Ko [5]: 3.49
Compound: O=C(CNC(=O)OCc1ccccc1)Nc1ccccc1
Protected/tested (Mus musculus [33]): 3
Protected/tested (Mus musculus [34]): 4

Log Ko [5]: 2.03
Compound: CNC(=O)CNC(=O)OCc1ccccc1
ED50 (Mus musculus [6]): 7.8 mg/kg
ED50 (Mus musculus [11]): 13.6 mg/kg

Log Ko [5]: 2.65
Compound: CC(C)NC(=O)CNC(=O)OCc1ccccc1
ED50 (Mus musculus [6]): 9.5 mg/kg
ED50 (Mus musculus [11]): 14 mg/kg

Log Ko [5]: 3.25
Compound: CC(C)(C)NC(=O)CNC(=O)OCc1ccccc1
Protected/tested (Mus musculus [35]): 4
ED50 (Mus musculus [11]): 39.4 mg/kg

Log Ko [5]: 3.88
Compound: O=C(CNC(=O)OCc1ccccc1)NCCc1ccccc1
ED50 (Mus musculus [6]): 16.6 mg/kg
ED50 (Mus musculus [11]): 8.1 mg/kg

Log Ko [5]: 3.49
Compound: Cc1ccccc1NC(=O)CNC(=O)OCc1ccccc1
ED50 (Mus musculus [6]): 74.3 mg/kg
Protected/tested (Mus musculus [36]): 1

Log Ko [5]: 3.7
Compound: O=C(CNC(=O)OCc1ccccc1)NC1CCCCC1
Protected/tested (Mus musculus [37]): 3
ED50 (Mus musculus [11]): 33.4 mg/kg
